In ChEMBL document CHEMBL1122945, “Synthesis and antitumor activity of a series of ftorafur analogues: the effect of varying electronegativity at the 1'-position” (J Med Chem, 1985):

Experiments:
[1] = Evaluated in vitro for the Cytotoxic activity in the L1210 cell culture screen at 1 uM Maximum cell kill in a 72-h period; format: cell-based; conditions: mouse, L1210 cells; read-out: Inhibition
Summary of the method: (§1)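 Compounds were suspended or dissolved in sterile 5 mM phosphate-buffered saline, sonicated 3 min, then serially diluted. L1210 cells were kept in suspension culture in RPMI-1640 with 10% fetal calf serum, penicillin and streptomycin at 37 °C, 98% humidity, 5% CO2. Exponentially growing cells (4 × 10^5 cells/mL) were exposed to compound. Read-out was percent inhibition versus control at maximum cell kill within 72 h, N = 9.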

[2] = Evaluated in vitro for the Cytotoxic activity in the L1210 cell culture screen at 10 uM Maximum cell kill in a 72-h period; format: cell-based; conditions: mouse, L1210 cells; read-out: Inhibition; summary of the method: as §1
[3] = Evaluated in vitro for the Cytotoxic activity in the L1210 cell culture screen at 100 uM Maximum cell kill in a 72-h period; format: cell-based; conditions: mouse, L1210 cells; read-out: Inhibition; summary of the method: as §1
[4] = system: P388; test: Evaluated for the antitumor activity in the P388 lymphocytic leukemia in female CDF1 mice injected intraperitoneally with 10 E-6 tumor cells dosed for 9 days at 20 mg/kg; format: functional, Mus musculus; conditions: route intraperitoneal
Summary of the method: (§2)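 P388 leukaemia screen run to NIH protocol in female CDF1 mice (~25 g). 1 × 10^6 cells were given ip on day 0, and compounds were dosed on days 1–9. Six mice per group, with 5-FU and fluorodeoxyuridine as positive internal standards. T/C values were calculated, and T/C above 125% counted as significant activity.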

[5] = system: P388; test: Average days survival of female CDF1 mice bearing lymphocytic leukemia, when 10 E-6 tumor cells were injected intraperitoneally, dosed for 9 days at 20 mg/kg.; format: functional, Mus musculus; conditions: route intraperitoneal
Summary of the method: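 P388 lymphocytic leukemia screen per NIH protocol in female CDF1 mice (~25 g), six per group. 1 × 10^6 cells injected ip on day 0. Compound given at 20 mg/kg on days 1–9. Survival of treated mice recorded and T/C calculated, with T/C above 125% taken as significant. 5-FU and fluorodeoxyuridine served as positive internal standards.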

[6] = system: P388; test: Evaluated for the antitumor activity in the P388 lymphocytic leukemia in female CDF1 mice injected intraperitoneally with 10 E-6 tumor cells dosed for 9 days at 20 mg/kg; no significant activity; format: functional, Mus musculus; conditions: route intraperitoneal; summary of the method: as §2
[7] = Evaluated in vitro for the Cytotoxic activity in the L1210 cell culture screen at 100 uM Maximum cell kill in a 72-h period r; format: cell-based; conditions: mouse, L1210 cells; read-out: Inhibition; summary of the method: as §1
[8] = system: P388; test: Evaluated for the antitumor activity in the P388 lymphocytic leukemia in female CDF1 mice injected intraperitoneally with 10 E-6 tumor cells dosed for 9 days at 20 mg/kg;; format: functional, Mus musculus; conditions: route intraperitoneal; summary of the method: as §2

Row | Structure (SMILES) | cytotoxicity at 72 h, 1 µM [1] | cytotoxicity at 72 h, 10 µM [2] | cytotoxicity at 72 h, 100 µM [3] | T/C [4] | Average survived [5] | T/C [6] | cytotoxicity at 72 h, 100 µM [7] | T/C [8]
1 | O=c1[nH]cc(F)c(=O)[nH]1 [FLUOROURACIL] | 79.8% | 81.2% | 90.3% | 173% | 17.6 days | – | – | –
2 | O=c1[nH]c(=O)n(C2CCCS2(=O)=O)cc1F (configuration not stated) | 59.2% | 85% | 92% | – | 12.17 days | 119% | – | –
3 | O=c1[nH]c(=O)n(C2CCCO2)cc1F (configuration not stated) [TEGAFUR] | 17.2% | 67.5% | – | 98% | 10 days | – | 81.8% | –
4 | O=c1[nH]c(=O)n(C2CCCS2)cc1F (configuration not stated) | 16.9% | 52.5% | 68.5% | 100% | 10.17 days | – | – | –
5 | O=C1CCCC1n1cc(F)c(=O)[nH]c1=O (configuration not stated) | 40% | 49.1% | 65.5% | – | 10.5 days | – | – | 103%
6 | O=c1[nH]c(=O)n(C2CCC[S+]2[O-])cc1F (configuration not stated) | 64.9% | 82.9% | 84.5% | 143% | 14.5 days | – | – | –
7 | O=c1[nH]c(=O)n([C@H]2C[C@H](O)[C@@H](CO)O2)cc1F [FLOXURIDINE] | – | – | – | 149% | 15.17 days | – | – | –
